Results published in ChEMBL document CHEMBL1128731, “Furanfurin and thiophenfurin: two novel tiazofurin analogues. Synthesis, structure, antitumor activity, and interactions with inosine monophosphate dehydrogenase” (J Med Chem, 1995).

Assays:
HL-60 [1] = test: (§1) Inhibitory concentration range against human HL-60 cell line; assay type: functional
Method in brief: (§2)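 Antiproliferative assay scoring [125I]-5-iodo-2'-deoxyuridine incorporation into DNA after 72 h drug–cell contact. Run on normal human bone marrow from five donors and in three assays on HL-60. Ratio is antilog(mean log IC50 or IC90) on bone marrow over the same on HL-60. Range limits are antilog(mean log IC50 ± 2SD).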

HL-60 [2] = test: Inhibitory concentration against HL-60 human promyelocytic leukemia; assay type: functional, cell-based
Method in brief: (§3)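 Cells in log phase plated with a range of drug concentrations (B16 5×10^3 cells/well; P388, L1210, LLC 10^4 cells/well; HL-60, K562, LoVo 2.5×10^5 cells/well). Growth read by modified MTT after 72 h drug contact at 37 °C. IC50 taken as the concentration reducing optical absorption by 50%, from Chou regression analysis. Maximum concentration tested 200 μM.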

HL-60 [3] = test: as §1; assay type: functional, cell-based; method in brief: as §2
Homo sapiens [4] = organism: Homo sapiens; test: (§4) Inhibitory concentration range against human bone marrow; assay type: functional, organism-based; method in brief: as §2
Homo sapiens [5] = organism: Homo sapiens; test: as §4; assay type: functional; method in brief: as §2
K562 [6] = test: Compound was tested for its effect on UDP ribonucleotide levels of K562 cell at 50 uM concentration; assay type: functional, Homo sapiens
Method in brief: (§5)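 K562 cells (1×10^7) were treated with saline or agent for 2 h at 37 °C, harvested by centrifugation and washed with cold saline. They were extracted with cold 10% trichloroacetic acid, neutralized with 0.5 M tri-n-octylamine in freon, and analyzed by HPLC. Levels are in nmol/g and expressed as % of saline control. Significance was set at p < 0.05.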

K562 [7] = test: Compound was tested for its effect on UMP ribonucleotide levels of K562 cell at 100 uM concentration; assay type: functional, Homo sapiens; method in brief: as §5
K562 [8] = test: Compound was tested for its effect on UMP ribonucleotide levels of K562 cell at 50 uM concentration; assay type: functional, Homo sapiens; method in brief: as §5
K562 [9] = test: Compound was tested for its effect on UTP ribonucleotide levels of K562 cell at 100 uM concentration; assay type: functional, Homo sapiens; method in brief: as §5
K562 [10] = test: Compound was tested for its effect on UTP ribonucleotide levels of K562 cell at 50 uM concentration; assay type: functional, Homo sapiens; method in brief: as §5
K562 [11] = test: compound was tested for its effect on IMPDH activity against K562 cells at 50 uM concentration; assay type: functional, Homo sapiens
Method in brief: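 K562 cells (1×10^6/mL, log phase) exposed 2 h at 37 °C to 10, 50 or 100 μM drug, or to saline. Cells washed and lysed in Tris-HCl pH 7.4/NaCl/MgCl2/NP-40/aprotinin, and the 13000g supernatant used as enzyme. Enzyme incubated 30 min at 37 °C with 286 μM [2,8-3H]IMP and 1 mM NAD. Tritium release counted; activity in nmol XMP/h/mg protein, as % of saline control.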

K562 [12] = test: Compound was tested for its effect on GDP ribonucleotide levels of K562 cell at 50u; assay type: functional, Homo sapiens; method in brief: as §5
K562 [13] = test: Compound was tested for its effect on GMP ribonucleotide levels of K562 cell at 100 uM concentration; assay type: functional, Homo sapiens; method in brief: as §5
K562 [14] = test: Compound was tested for its effect on GMP ribonucleotide levels of K562 cell at 50 uM concentration; assay type: functional, Homo sapiens; method in brief: as §5
K562 [15] = test: Compound was tested for its effect on GTP ribonucleotide levels of K562 cell at 100 uM concentration; assay type: functional, Homo sapiens; method in brief: as §5
K562 [16] = test: Compound was tested for its effect on GTP ribonucleotide levels of K562 cell at 50 uM concentration; assay type: functional, Homo sapiens; method in brief: as §5
K562 [17] = test: Formation of NAD analogue by compound at 100 uM concentration against human myelogenous leukemia K562; assay type: functional
Method in brief: (§6)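 K562 cells (1×10^7/10 mL) were labeled with 185 nM [2,8-3H]adenosine for 1 h at 37 °C, then given saline or analogue for 2 h. Cells were pelleted, washed with PBS and extracted in cold 10% trichloroacetic acid. Extracts were neutralized with 0.5 M tri-n-octylamine in freon and run on SAX HPLC with ammonium phosphate buffer. Results are pmol NAD analogue per 10^9 cells.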

K562 [18] = test: Formation of NAD analogue by compound at 50 uM concentration against human myelogenous leukemia K562; assay type: functional; method in brief: as §6
K562 [19] = test: Compound was tested for its effect on IMP ribonucleotide levels of K562 cell at 50 uM concentration; assay type: functional, Homo sapiens; method in brief: as §5
K562 [20] = test: Compound was tested for its effect on NAD ribonucleotide levels of K562 cell at 100 uM concentration; assay type: functional, Homo sapiens; method in brief: as §5
K562 [21] = test: Compound was tested for its effect on NAD ribonucleotide levels of K562 cell at 50 uM concentration; assay type: functional, Homo sapiens; method in brief: as §5
K562 [22] = test: Compound was tested for its effect on UDP ribonucleotide levels of K562 cell at 100 uM concentration; assay type: functional, Homo sapiens; method in brief: as §5
K562 [23] = test: Inhibitory concentration against K562 human myelogenous leukemia cell line; assay type: functional, cell-based; method in brief: as §3
[24] = tested on: Lewis lung carcinoma cell line; test: Inhibitory concentration against LLC Lewis lung carcinoma; assay type: functional, cell-based; settings: Mus musculus; method in brief: as §3
L1210 = test: Inhibitory concentration against L1210 murine lymphocytic leukemia; assay type: functional, cell-based; settings: Mus musculus; method in brief: as §3
K562 [25] = test: Compound was tested for its effect on ADP ribonucleotide levels of K562 cell at 100 uM concentration; assay type: functional, Homo sapiens; method in brief: as §5
K562 [26] = test: Compound was tested for its effect on ADP ribonucleotide levels of K562 cell at 50 uM concentration; assay type: functional, Homo sapiens; method in brief: as §5
K562 [27] = test: Compound was tested for its effect on AMP ribonucleotide levels of K562 cell at 100 uM concentration; assay type: functional, Homo sapiens; method in brief: as §5
K562 [28] = test: Compound was tested for its effect on AMP ribonucleotide levels of K562 cell at 50 uM concentration; assay type: functional, Homo sapiens; method in brief: as §5
K562 [29] = test: Compound was tested for its effect on ATP ribonucleotide levels of K562 cell at 100 uM concentration; assay type: functional, Homo sapiens; method in brief: as §5
K562 [30] = test: Compound was tested for its effect on ATP ribonucleotide levels of K562 cell at 50 uM concentration; assay type: functional, Homo sapiens; method in brief: as §5
K562 [31] = test: Compound was tested for its effect on CDP ribonucleotide levels of K562 cell at 100 uM concentration; assay type: functional, Homo sapiens; method in brief: as §5
K562 [32] = test: Compound was tested for its effect on CDP ribonucleotide levels of K562 cell at 50 uM concentration; assay type: functional, Homo sapiens; method in brief: as §5
K562 [33] = test: Compound was tested for its effect on CTP ribonucleotide levels of K562 cell at 100 uM concentration; assay type: functional, Homo sapiens; method in brief: as §5
K562 [34] = test: Compound was tested for its effect on CTP ribonucleotide levels of K562 cell at 50 uM concentration; assay type: functional, Homo sapiens; method in brief: as §5
K562 [35] = test: Compound was tested for its effect on GDP ribonucleotide levels of K562 cell at 100 uM concentration; assay type: functional, Homo sapiens; method in brief: as §5
LoVo = test: Inhibitory concentration against LoVo human colon adenocarcinoma cell lines; assay type: functional, cell-based; method in brief: as §3
P388 = test: Inhibitory concentration against P388 murine lymphocytic leukemia cell lines; assay type: functional, cell-based; settings: Mus musculus; method in brief: as §3
Mus musculus [36] = test: Compound was tested for ratio of survival time of treated to control mice x100 at 25 mg/kg dose; assay type: functional
Method in brief: (§7)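 Female BD2F1 mice (8 weeks old, 20–22 g), eight per group, injected ip with 10^5 L1210 leukemia cells on day 0. Starting 24 h later, drug dissolved in 0.9% NaCl given ip once daily for 9 consecutive days. % T/C = survival time of treated/control mice × 100. Body weight change tracked from start to end of treatment.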

Mus musculus [37] = test: Compound was tested for ratio of survival time of treated to control mice x100 at 400 mg/kg dose; assay type: functional; method in brief: as §7
Mus musculus [38] = test: Average weight change of mice from onset to termination of drug treatment at 25 mg/kg dose; assay type: functional
Method in brief: (§8)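 Female BD2F1 mice (8 weeks, 20–22 g), eight per group, injected ip with 10^5 L1210 cells on day 0. From 24 h later, drug in 0.9% NaCl was given ip once daily for 9 days. Body weight change was averaged from onset to termination of treatment. Early deaths from toxicity were recorded.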

Mus musculus [39] = test: Average weight change of mice from onset to termination of drug treatment at 400 mg/kg dose; assay type: functional; method in brief: as §8
[40] = Ratio of IC50 against HL-60; assay type: functional; method in brief: as §2
[41] = IC50 ratio against bone marrow samples to HL-60; assay type: functional; method in brief: as §2
[42] = IC90 ratio against bone marrow samples to HL-60; assay type: functional; method in brief: as §2
K562 [43] = test: Compound was tested for its effect on IMP ribonucleotide levels of K562 cell at 100 uM concentration; assay type: functional, Homo sapiens; method in brief: as §5
K562 [44] = test: Compound was tested for its effect on IMPDH activity against K562 cells at 50 uM concentration; assay type: functional, Homo sapiens
Method in brief: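 Log-phase K562 cells (1×10^6/mL) were exposed to saline or agent for 2 h at 37 °C, washed and lysed (Tris-HCl pH 7.4, NaCl, MgCl2, 0.5% NP-40, aprotinin). The cleared supernatant was incubated 30 min at 37 °C with 286 μM [2,8-3H]IMP and 1 mM NAD. Tritium release was counted by scintillation. Activity is nmol XMP/h/mg protein, also given as % of control.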

Compound: NC(=O)c1csc([C@@H]2O[C@H](CO)[C@@H](O)[C@H]2O)n1 [TIAZOFURIN]
- IC90 (HL-60 [1]): 7.6 µM
- IC50 (HL-60 [2]): 8.7 µM
- IC50 (HL-60 [3]): 2.5 µM
- IC50 (Homo sapiens [4]): 10.4 µM
- IC90 (Homo sapiens [5]): >128 µM
- Control (K562 [6]): 120%
- Control (K562 [7]): 96%
- Control (K562 [8]): 113%
- Control (K562 [9]): 90%
- Control (K562 [10]): 115%
- Control (K562 [11]): 37%
- Control (K562 [12]): 82%
- Control (K562 [13]): 55%
- Control (K562 [14]): 62%
- Control (K562 [15]): 54%
- Control (K562 [16]): 64%
- Formation (K562 [17]): 310 pmol/10^9 cells
- Formation (K562 [18]): 186 pmol/10^9 cells
- Control (K562 [19]): 544%
- Control (K562 [20]): 84%
- Control (K562 [21]): 98%
- Control (K562 [22]): 116%
- IC50 (K562 [23]): 4.5 µM
- IC50 [24]: 1.5 µM
- IC50 (L1210): 7.4 µM
- Control (K562 [25]): 99%
- Control (K562 [26]): 103%
- Control (K562 [27]): 103%
- Control (K562 [28]): 100%
- Control (K562 [29]): 91%
- Control (K562 [30]): 101%
- Control (K562 [31]): 85%
- Control (K562 [32]): 104%
- Control (K562 [33]): 32%
- Control (K562 [34]): 92%
- Control (K562 [35]): 63%
- IC50 (LoVo): > 128 µM
- IC50 (P388): 2.2 µM
- T/C (Mus musculus [36]): 177%
- T/C (Mus musculus [37]): 260%
- Change (Mus musculus [38]): -4.3%
- Change (Mus musculus [39]): -13.1%
- Ratio [40]: 1.9
- Ratio [41]: 7.3
- Ratio [42]: >6
- Control (K562 [43]): 578%
- Activity (K562 [44]): 1.82
